Measured values as given in ChEMBL document CHEMBL3596132, “Antiproliferative activity of O4-benzo[c]phenanthridine alkaloids against HCT-116 and HL-60 tumor cells” (Bioorg Med Chem Lett, 2015).

What was measured:
Type in all cases: functional, cell-based
HL-60 = assay: Antiproliferative activity against human HL60 cells assessed as inhibition of cell viability after 48 hrs by WST-1 assay; settings: HL-60, 48 h
Method in brief: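 WST-1 assay. HL-60 cells were seeded at 1.0 × 10^4 per well in FBS-containing medium together with test agents and incubated 48 h. Absorbance read at 415 nm. Viability expressed as percent of untreated controls; IC50 reported.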

HCT-116 = assay: Antiproliferative activity against human HCT116 cells assessed as inhibition of cell viability after 48 hrs by MTT assay; settings: HCT-116, 48 h
Method in brief: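 HCT-116 cells seeded at 2.0 × 10^3 per well and allowed to attach for 24 h at 37 °C, 5% CO2. Agents were added in FBS-containing medium for 48 h. MTT (5 mg/mL in PBS stock) was then added for 4 h, formazan dissolved in DMSO, and absorbance read at 570 nm. Viability expressed as percent of untreated controls; IC50 reported.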

HepG2 = assay: Cytotoxicity against human HepG2 cells

SMILES | IC50 (HL-60) [µM] | IC50 (HCT-116) [µM] | IC50 (HepG2) [µM]
COc1ccc2c(cnc3c4cc5c(cc4ccc23)OCO5)c1OC | > 10 | > 10 | –
COc1ccc2c(c[n+](C)c3c4cc5c(cc4ccc23)OCO5)c1O | 0.79 | 1.31 | –
COc1cc2c(cc1O)c[n+](C)c1c3cc4c(cc3ccc21)OCO4 | > 10 | > 10 | –
COc1cc2c[n+](C)c3c4cc5c(cc4ccc3c2cc1O)OCO5 | 3.28 | 3.35 | –
COc1ccc2c[n+](C)c3c4cc5c(cc4ccc3c2c1OC)OCO5 | 7.82 | 3.23 | –
COc1c(O)ccc2c[n+](C)c3c4cc5c(cc4ccc3c12)OCO5 | > 10 | > 10 | –
COc1cc2c(cc1O)-c1ccc3cc4c(cc3c1N(C)C2)OCO4 | > 10 | 7.28 | –
COc1ccc2c(c1OC)-c1ccc3cc4c(cc3c1N(C)C2)OCO4 | > 10 | > 10 | –
COc1c(O)ccc2c1-c1ccc3cc4c(cc3c1N(C)C2)OCO4 | > 10 | > 10 | –
COc1ccc2c(cnc3c4cc5c(cc4ccc23)OCO5)c1O | > 10 | > 10 | –
COc1cc2c(cnc3c4cc5c(cc4ccc23)OCO5)cc1O | > 10 | > 10 | –
COc1cc2cnc3c4cc5c(cc4ccc3c2cc1O)OCO5 | > 10 | > 10 | –
COc1ccc2cnc3c4cc5c(cc4ccc3c2c1OC)OCO5 | > 10 | > 10 | –
COc1c(O)ccc2cnc3c4cc5c(cc4ccc3c12)OCO5 | > 10 | > 10 | –
COc1cc2c(cc1OC)-c1ccc3cc4c(cc3c1N(C)C2)OCO4 | 4.51 | 6.61 | –
COc1ccc2c(c1O)CN(C)c1c-2ccc2cc3c(cc12)OCO3 | 4.96 | 3.22 | –
COc1cc2cnc3c4cc5c(cc4ccc3c2cc1OC)OCO5 | > 10 | > 10 | –
COc1ccc2c(c[n+](C)c3c4cc5c(cc4ccc23)OCO5)c1OC [CHELERYTHRINE CHLORIDE] | 2.99 | 2.13 | –
COc1ccc2c(c1OC)CN(C)c1c-2ccc2cc3c(cc12)OCO3 [DIHYDROCHELERYTHRINE] | > 10 | > 10 | –
COc1cc2c[n+](C)c3c4cc5c(cc4ccc3c2cc1OC)OCO5 [NITIDINE CHLORIDE] | 3.41 | 4.42 | 3.52
